Assay results published in ChEMBL document CHEMBL1142174, “Pyrazinoic acid and its n-propyl ester inhibit fatty acid synthase type I in replicating tubercle bacilli” (2007).
Converted amounts (≈) assume the structure as drawn.

What was measured:
[1] = tested on: Mycobacterium tuberculosis; assay: Inhibition of fatty acid synthase 1 in Mycobacterium tuberculosis assessed as incorporation of [1-14C]acetate in C16 biosynthesis at 250 ug/ml
Method in brief: (§1)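 M. tuberculosis was grown from frozen stock in 7H12 to OD600 0.3–0.4, diluted 10-fold and grown 48–72 h more. 10-ml aliquots (OD600 0.2–0.25) were pelleted and resuspended in fresh drug-containing medium for 12 h. Cells were labelled with [1-14C]acetate (1 μCi/ml) for 6 h. Soluble lipids were extracted and saponified, and 14C-labelled C16 was quantified.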

[2] = tested on: Mycobacterium tuberculosis; assay: Inhibition of fatty acid synthase 1 in Mycobacterium tuberculosis assessed as incorporation of [1-14C]acetate in C16 biosynthesis at 1200 ug/ml at pH 6.0; method in brief: as §1
[3] = tested on: Mycobacterium tuberculosis; assay: Antimicrobial activity against Mycobacterium tuberculosis at pH 6 by broth microdilution test; format: functional
[4] = tested on: Mycobacterium tuberculosis; assay: Antimicrobial activity against Mycobacterium tuberculosis at pH 6.8 by broth microdilution test; format: functional
Method in brief: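 Broth macrodilution MIC with an inoculum of 10^5 CFU/ml. Medium was Middlebrook 7H9 with 10% OADC, 0.2% glycerol and 0.05% Tween 80. Medium pH was set to 6 or 6.8 with 4.25% phosphoric acid or 5% dibasic potassium phosphate.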

[5] = tested on: Mycobacterium tuberculosis; assay: Inhibition of fatty acid synthase 1 in Mycobacterium tuberculosis assessed as incorporation of [1-14C]acetate in C16 biosynthesis at 800 ug/ml; method in brief: as §1
[6] = tested on: Mycobacterium tuberculosis; assay: Inhibition of fatty acid synthase 1 in Mycobacterium tuberculosis assessed as incorporation of [1-14C]acetate in C16 biosynthesis at 250 ug/ml at pH 5.5; method in brief: as §1
[7] = tested on: Mycobacterium tuberculosis; assay: Inhibition of fatty acid synthase 1 in Mycobacterium tuberculosis assessed as incorporation of [1-14C]acetate in C16 biosynthesis at 1250 ug/ml at pH 6.0; method in brief: as §1

NC(=O)c1cnc(Cl)cn1
inhibition [1]: 94%

NC(=O)c1cnccn1
inhibition [2]: 88%

CCCOC(=O)c1cnccn1
MIC [3]: 60 µg/mL (≈ 361 µM) | MIC [4]: 80 µg/mL (≈ 481 µM) | inhibition [5]: 96%

O=C(O)c1cnccn1 [PYRAZINOIC ACID]
MIC [3]: 100 µg/mL (≈ 806 µM) | MIC [4]: 300 µg/mL (≈ 2420 µM) | inhibition [6]: 60% | inhibition [7]: 60%
